We go through eleven molecules from ChEMBL document CHEMBL4130405, “Iridoid Glycosides from the Twigs of Sambucus williamsii var. coreana and Their Biological Activities” (J Nat Prod, 2017).

Broadly, the IC50 is the midpoint of a concentration-inhibition curve.

A value given as a limit tells only on which side of the number the result lay.

Data set [1] relates to A549. As to the kind of experiment: Cytotoxicity against human A549 cells after 48 hrs by SRB assay. It counts as functional, cell-based. Conditions: A549, 48 h. The method, boiled down: (§1)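 Cells from ATCC were seeded and left 24 h at 37 °C under 5% CO2. Attached cells were then exposed for 48 h to serial dilutions of 30, 10, 3, 1, 0.3 and 0.1 μM. Cells were fixed with cold 10% TCA at 4 °C for 1 h and stained with 0.4% SRB for 30 min at room temperature. Dye was solubilized in 10 mM Tris base (pH 10.5) and absorbance read at 520 nm. Etoposide served as positive control. IC50 is the mean ± SD of three independent experiments.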
For orientation: In SRB staining, fixed cells bind dye roughly in proportion to their protein.

In data set [2] the test system is SK-OV-3. As to the kind of experiment: Cytotoxicity against human SKOV3 cells after 48 hrs by SRB assay. The data set is classed as functional, cell-based. The settings on record: SK-OV-3, 48 h. The method, boiled down: as §1
Data set [3] deals with SK-MEL-2. As to the kind of experiment: Cytotoxicity against human SK-MEL-2 cells after 48 hrs by SRB assay. The data set is classed as functional, cell-based. Conditions: SK-MEL-2, 48 h. The gist of the method:
as §1

The test system of data set [4] is BT-549. As to the kind of experiment: Cytotoxicity against human BT549 cells after 48 hrs by SRB assay. The data set is classed as functional, cell-based. The settings on record: BT-549, 48 h. The method, boiled down:
as §1

Data set [5] relates to BV-2. As to the kind of experiment: Antineuroinflammatory activity in mouse BV2 cells assessed as inhibition of LPS-induced nitric oxide production pretreated for 30 mins followed by LPS-stimulation after 24 hrs by Griess assay. The data set is classed as functional, cell-based. The method, boiled down: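 BV-2 microglia were pretreated with compound for 30 min, then stimulated with LPS (100 ng/mL) for 24 h. Nitrite in the supernatant was mixed with an equal volume of Griess reagent (1% sulfanilamide, 0.1% naphthylethylenediamine in 5% phosphoric acid) for 10 min and read at 570 nm. Values were quantified against a sodium nitrite standard curve. L-NMMA served as positive control. IC50 is the concentration giving 50% inhibition of NO production; three independent experiments.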

Data set [6] is described as follows: Cytotoxicity against mouse BV2 cells assessed as cell viability at 20 uM by MTT assay relative to control. It counts as cell-based, BV-2. The settings on record: read-out: Activity. The gist of the method:
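Viability of LPS-activated BV-2 cells was measured after 24 h treatment with 20 μM compound. Read-out was MTT, expressed as percent. Values are means ± SD of three independent experiments.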
In general terms: Tetrazolium assays rely on reduction of a dye to a coloured formazan, in cell work by metabolically active cells.

Data set [7] concerns C6. As to the kind of experiment: Induction of NGF secretion in rat C6 cells at 20 uM after 24 hrs by ELISA relative to control. The data set is classed as functional. The method, boiled down:
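C6 glioma cells were seeded at 1 × 10^5 cells/well in DMEM with 10% FBS. After 24 h, cells were exposed to 20 μM compound in DMEM with 2% FBS for 24 h. NGF secreted into the conditioned medium was measured by ELISA as percent of untreated control (100%). 6-Shogaol served as positive control. Data are mean ± SD of three independent experiments in triplicate.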
(An ELISA detects its analyte on a solid surface through an enzyme-linked reagent.)

A short description of data set [8]: Cytotoxicity against rat C6 cells assessed as cell viability at 20 uM after 24 hrs by MTT assay relative to control. The data set is classed as cell-based. The settings on record: read-out: Activity. The method, boiled down: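 C6 glioma cells were kept in DMEM with 10% FBS and seeded at 1 × 10^5 cells/well. After 24 h, cells were treated with 20 μM compound in DMEM with 2% FBS for 24 h. MTT reagent was added for 1 h at 37 °C, formazan dissolved in DMSO and absorbance read at 570 nm. Results are percent, mean ± SD of three independent experiments.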

In the case of `CC(C)CC(=O)O[C@@H]1OC=C(CO[C@@H]2O[C@H](CO)[C@@H](O)[C@H](O)[C@H]2OC(=O)/C=C\c2ccc(O)cc2)[C@H]2CC[C@](O)(CO)[C@@H]12`, the IC50 is over 10 µM in data set [1]; over 10 µM in data set [2]; 8.4 µM in data set [3]; 8.7 µM in data set [4]; 0.9 to 0.95 µM in data set [5]. Also, in data set [6], the viability at 20 µM was found to be 103%. In addition, the Activity in data set [7] is given as 147%. Besides, the viability at 24 h, 20 µM in data set [8] worked out at 102%.
`CC(=O)OC[C@@]1(O)CC[C@@H]2C(CO[C@@H]3O[C@H](CO)[C@@H](O)[C@H](O)[C@H]3OC(=O)/C=C\c3ccc(O)cc3)=CO[C@@H](OC(=O)CC(C)C)[C@@H]21`: the half-maximal inhibitory concentration (IC50) in data set [1] is over 10 µM; in data set [2] it was 7.5 µM; in data set [3], 5.2 µM; in data set [4], 4 µM; in data set [5], 1.2 to 1.22 µM. For the same molecule, in data set [6], the viability at 20 µM stood at 130%. The Activity in data set [7] worked out at 134.1%. In data set [8], the viability at 24 h, 20 µM stood at 104%.
Consider `C=C1[C@@H]2O[C@@H](OC)[C@@H]3[C@@H](O2)[C@@H](O)C[C@H]13`, for which the IC50 was over 10 µM in data set [1]; over 10 µM in data set [2]; over 10 µM in data set [3]; over 10 µM in data set [4]; 110 µM in data set [5]. In data set [6], the viability at 20 µM turned out to be 36%. The Activity in data set [7] is 152.6%. Besides, in data set [8], the viability at 24 h, 20 µM came to 111%.
Take `C=C1[C@@H]2O[C@@H](OC)[C@@H]3[C@H](CC[C@H]13)O2`: the 50% inhibitory concentration (IC50) in data set [1] is over 10 µM; in data set [2], over 10 µM; in data set [3] it was over 10 µM; in data set [4], over 10 µM; in data set [5], 94.2 µM. Also, the viability at 20 µM in data set [6] turned out to be 104%. In data set [7], the Activity is 133.4%. In addition, the viability at 24 h, 20 µM in data set [8] came out at 106%.
As to `CC(C)CC(=O)O[C@@H]1OC=C(CO[C@@H]2O[C@H](CO)[C@@H](O)[C@H](O)[C@H]2OC(=O)/C=C/c2ccc(O)cc2)[C@H]2CC[C@](O)(CO)[C@@H]12`, the IC50 is over 10 µM in data set [1]; over 10 µM in data set [2]; over 10 µM in data set [3]; over 10 µM in data set [4]; 45.5 µM in data set [5]. The viability at 20 µM in data set [6] stood at 102%. In data set [7], this molecule had an Activity of 130.4%. Further, the viability at 24 h, 20 µM in data set [8] worked out at 115%.
`CC(=O)OC[C@@]1(O)CC[C@@H]2C(CO[C@@H]3O[C@H](CO)[C@@H](O)[C@H](O)[C@H]3OC(=O)/C=C/c3ccc(O)cc3)=CO[C@@H](OC(=O)CC(C)C)[C@@H]21`: the IC50 in data set [1] was over 10 µM; in data set [2] it was over 10 µM; in data set [3] it was over 10 µM; in data set [4] it was over 10 µM; in data set [5] it was 29.8 µM. Besides, in data set [6], the viability at 20 µM was 143%. Further, the Activity in data set [7] is on record as 158.7%. The viability at 24 h, 20 µM in data set [8] was 120%.
In the case of `CCC(C)C(=O)O[C@@H]1OC=C(CO[C@@H]2O[C@H](CO)[C@@H](O)[C@H](O)[C@H]2OC(=O)/C=C/c2ccc(O)cc2)[C@H]2CC[C@](O)(CO)[C@@H]12` (some centres not stated), the IC50 in data set [1] was 3.8 µM; in data set [2], 1.9 µM; in data set [3] it was 1.4 µM; in data set [4], 1.3 µM; in data set [5], 1.25 to 1.3 µM. For the same molecule, in data set [6], the viability at 20 µM was 136%. In data set [7], the Activity amounted to 145.4%. For the same molecule, the viability at 24 h, 20 µM in data set [8] was 101%.
As to `CC(C)CC(=O)O[C@@H]1OC=C(CO[C@@H]2O[C@H](CO)[C@@H](O)[C@H](O)[C@H]2O)[C@H]2C[C@H](O)[C@](O)(CO)[C@@H]12`, the 50% inhibitory concentration (IC50) in data set [1] was over 10 µM; in data set [2], over 10 µM; in data set [3], over 10 µM; in data set [4] it was over 10 µM; in data set [5], 112 µM. The viability at 20 µM in data set [6] amounted to 103%. Further, the Activity in data set [7] is given as 107.4%. Further, in data set [8], the viability at 24 h, 20 µM turned out to be 116%.
As to `COc1cc([C@@H]2c3cc4c(cc3[C@@H](O[C@@H]3O[C@@H]5CO[C@@H](C)O[C@H]5[C@H](O)[C@H]3O)[C@H]3COC(=O)[C@H]23)OCO4)cc(OC)c1O` [ETOPOSIDE], the IC50 in data set [1] was 1.1 µM; in data set [2], 2.9 µM; in data set [3] it was 0.2 µM; in data set [4], 1 µM.
In the case of `CCCCC/C=C/C(=O)CCc1ccc(O)c(OC)c1` [SHOGAOL], the Activity in data set [7] is on record as 146.3%. Besides, the viability at 24 h, 20 µM in data set [8] turned out to be 98.8%.
In the case of `CNC(=N)NCCC[C@H](N)C(=O)O` [TILARGININE], the half-maximal inhibitory concentration (IC50) in data set [5] is 13.2 µM. Moreover, in data set [6], the viability at 20 µM worked out at 120%.
